Laboratory results as given in ChEMBL document CHEMBL4725483, “Simultaneous Inhibition of SIRT2 Deacetylase and Defatty-Acylase Activities via a PROTAC Strategy” (ACS Med Chem Lett, 2020).
Active and inactive are the calls of the source. The rule behind the calls is not given here.

Legend:
[1] = target: T1, NAD-dependent protein deacetylase sirtuin-2 (Homo sapiens, UniProt Q8IXJ6); test: Inhibition of human SIRT2 deacetylation activity using H3K9Ac as substrate preincubated for 15 mins in presence of NAD+ by HPLC analysis
T1 sequence (Q8IXJ6 whole entry): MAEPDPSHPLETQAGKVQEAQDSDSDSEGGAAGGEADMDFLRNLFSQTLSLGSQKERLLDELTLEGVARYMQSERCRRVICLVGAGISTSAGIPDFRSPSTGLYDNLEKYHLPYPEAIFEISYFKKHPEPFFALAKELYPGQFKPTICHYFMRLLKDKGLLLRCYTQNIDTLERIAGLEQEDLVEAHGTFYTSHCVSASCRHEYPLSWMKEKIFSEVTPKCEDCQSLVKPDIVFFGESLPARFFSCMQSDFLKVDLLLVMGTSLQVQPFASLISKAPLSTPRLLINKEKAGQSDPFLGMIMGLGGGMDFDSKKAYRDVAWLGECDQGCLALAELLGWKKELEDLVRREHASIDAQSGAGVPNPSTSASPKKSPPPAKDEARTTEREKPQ
In short: (§1)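 In vitro sirtuin reaction mixture with compound at a range of concentrations. Compound was preincubated with NAD+ and the enzyme before the substrate peptide was added. IC50 taken from the concentration series.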

[2] = target: T1, NAD-dependent protein deacetylase sirtuin-2; test: Inhibition of human SIRT2 defatty-acylation activity using peptide substrate preincubated in presence of NAD+ followed by substrate addition by HPLC analysis
In short: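 SIRT2 defatty-acylase reaction with compound at a range of concentrations. Compound was preincubated with NAD+ and SIRT2 before the peptide substrate was added. IC50 derived from the dose series.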

[3] = target: T2, NAD-dependent protein deacetylase sirtuin-3, mitochondrial (Homo sapiens, UniProt Q9NTG7); test: Inhibition of human SIRT3 deacetylation activity using H3K9Ac as substrate preincubated for 15 mins in presence of NAD+ followed by substrate addition by HPLC analysis; in short: as §1
T2 sequence (Q9NTG7 whole entry): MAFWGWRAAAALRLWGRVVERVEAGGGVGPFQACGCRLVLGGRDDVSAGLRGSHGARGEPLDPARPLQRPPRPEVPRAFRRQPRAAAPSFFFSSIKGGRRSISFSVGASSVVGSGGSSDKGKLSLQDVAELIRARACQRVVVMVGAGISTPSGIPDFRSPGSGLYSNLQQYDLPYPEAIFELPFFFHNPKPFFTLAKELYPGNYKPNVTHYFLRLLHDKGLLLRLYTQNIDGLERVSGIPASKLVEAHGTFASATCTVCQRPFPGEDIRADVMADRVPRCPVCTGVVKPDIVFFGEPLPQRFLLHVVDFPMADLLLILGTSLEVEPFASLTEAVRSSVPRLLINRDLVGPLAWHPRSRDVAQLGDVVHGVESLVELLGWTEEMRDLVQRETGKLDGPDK

[4] = target: NAD-dependent protein deacylase sirtuin-6 (Homo sapiens, UniProt Q8N6T7); test: Inhibition of human SIRT6 deacetylation activity using H3K9Ac as substrate preincubated for 15 mins in presence of NAD+ followed by substrate addition by HPLC analysis; in short: as §1
[5] = target: T3, Protein cereblon/NAD-dependent protein deacetylase sirtuin-1 (Homo sapiens) (UniProt Q96EB6+Q96SW2); test: Protac activity at CRBN/SIRT1 in human BT549 cells assessed as SIRT1 degradation at 5 to 10 uM after 48 hrs by immunoblot analysis; format: cell-based; details: BT-549, dose microM 5-10, time 48.0 hrs
In short: (§2)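 MCF7 or BT-549 cells exposed to inhibitor at the indicated concentrations for 48 h; SIRT1, SIRT2 and SIRT3 levels read by immunoblot.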

[6] = target: T4, Protein cereblon/NAD-dependent protein deacetylase sirtuin-3, mitochondrial (Homo sapiens) (UniProt Q9NTG7+Q96SW2); test: Protac activity at CRBN/SIRT3 in human MCF7 cells assessed as SIRT3 degradation at 5 to 10 uM after 48 hrs by immunoblot analysis; format: cell-based; details: dose microM 5-10, time 48.0 hrs; in short: as §2
[7] = target: T4, Protein cereblon/NAD-dependent protein deacetylase sirtuin-3, mitochondrial (Homo sapiens); test: Protac activity at CRBN/SIRT3 in human BT549 cells assessed as SIRT3 degradation at 5 to 10 uM after 48 hrs by immunoblot analysis; format: cell-based; details: BT-549, dose microM 5-10, time 48.0 hrs; in short: as §2
[8] = target: T5, Protein cereblon/NAD-dependent protein deacetylase sirtuin-2 (Homo sapiens) (UniProt Q8IXJ6+Q96SW2); test: Protac activity at CRBN/SIRT2 in human MDA-MB-231 cells assessed as SIRT2 degradation after 48 hrs by immunoblot analysis; format: cell-based
In short: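 In MDA-MB-231 and MDA-MB-468 cells, SIRT2 was assessed by immunoblot after compound treatment.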

[9] = target: T5, Protein cereblon/NAD-dependent protein deacetylase sirtuin-2 (Homo sapiens); test: Protac activity at CRBN/SIRT2 in human MCF7 cells assessed as SIRT2 degradation at 0.5 uM after 48 hrs by immunoblot analysis; format: cell-based
In short: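 MCF7 cells given a range of concentrations below and above 5 μM (0.5 to 50 μM) for 48 h; SIRT2 measured by immunoblot against vehicle-treated cells.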

[10] = target: T5, Protein cereblon/NAD-dependent protein deacetylase sirtuin-2 (Homo sapiens); test: Protac activity at CRBN/SIRT2 in human MCF7 cells assessed as SIRT2 degradation at 25 uM by immunoblot analysis; format: cell-based
In short: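 MCF7 cells treated at a fixed concentration (10 or 25 μM) and harvested at several incubation times; SIRT2 level read by immunoblot.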

[11] = target: T5, Protein cereblon/NAD-dependent protein deacetylase sirtuin-2 (Homo sapiens); test: Protac activity at CRBN/SIRT2 in human MCF7 cells assessed as SIRT2 degradation at 5 uM preincubated with proteasome inhibitior MG132 for 2 hrs followed by compound addition measured after 16 hrs by immunoblot analysis; format: cell-based
In short: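 Proteasome dependence: MCF7 cells pretreated 2 h with 5 μM MG132, then cotreated with 5 μM compound plus 5 μM MG132 for 16 h more; SIRT2 detected by immunoblot.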

[12] = tested on: MCF7; test: Cytotoxicity against human MCF7 cells assessed as reduction in cell viability after 72 hrs; format: functional, cell-based
In short: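 Cells incubated with compound or thalidomide for 72 h; cell viability read out at the end of exposure.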

[13] = target: T5, Protein cereblon/NAD-dependent protein deacetylase sirtuin-2 (Homo sapiens); test: Protac activity at CRBN/SIRT2 in human HEK293T cells assessed as abundance ratio at 5 uM incubated for 16 hrs by TMT global proteomics assay relative to DMSO; format: cell-based; details: HEK-293T
In short: (§3)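 HEK 293T cells were treated for 16 h. Global proteome was quantified by Tandem Mass Tag labelling. The abundance ratio of each sirtuin was taken against DMSO-treated cells.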

[14] = target: T3, Protein cereblon/NAD-dependent protein deacetylase sirtuin-1 (Homo sapiens); test: Protac activity at CRBN/SIRT1 in human HEK293T cells assessed as abundance ratio at 5 uM incubated for 16 hrs by TMT global proteomics assay relative to DMSO; format: cell-based; details: HEK-293T
In short: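 HEK 293T cells given 5 μM compound for 16 h. Global proteomics used Tandem Mass Tag labelling, and each sirtuin's abundance is given as a ratio of treated to DMSO-treated cells.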

[15] = target: Protein cereblon/NAD-dependent protein deacylase sirtuin-5, mitochondrial (Homo sapiens) (UniProt Q9NXA8+Q96SW2); test: Protac activity at CRBN/SIRT5 in human HEK293T cells assessed as abundance ratio at 5 uM incubated for 16 hrs by TMT global proteomics assay relative to DMSO; format: cell-based; details: HEK-293T; in short: as §3
Chain of Protein cereblon/NAD-dependent protein deacylase sirtuin-5, mitochondrial (Homo sapiens) (Q96SW2 whole entry, looked up): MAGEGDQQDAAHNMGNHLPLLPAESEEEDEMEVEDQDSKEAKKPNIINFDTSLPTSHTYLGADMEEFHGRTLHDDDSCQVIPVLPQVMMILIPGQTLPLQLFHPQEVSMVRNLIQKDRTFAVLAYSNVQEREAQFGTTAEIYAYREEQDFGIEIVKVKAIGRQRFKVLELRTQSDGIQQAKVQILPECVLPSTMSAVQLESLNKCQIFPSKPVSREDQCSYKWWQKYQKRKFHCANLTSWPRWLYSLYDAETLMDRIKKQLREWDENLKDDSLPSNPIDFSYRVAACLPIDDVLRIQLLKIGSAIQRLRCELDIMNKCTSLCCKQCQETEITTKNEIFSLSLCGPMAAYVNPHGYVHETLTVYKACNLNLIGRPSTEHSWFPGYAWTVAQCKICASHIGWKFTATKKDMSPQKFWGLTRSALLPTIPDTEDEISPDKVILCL
Chain of Protein cereblon/NAD-dependent protein deacylase sirtuin-5, mitochondrial (Homo sapiens) (Q9NXA8 whole entry, looked up): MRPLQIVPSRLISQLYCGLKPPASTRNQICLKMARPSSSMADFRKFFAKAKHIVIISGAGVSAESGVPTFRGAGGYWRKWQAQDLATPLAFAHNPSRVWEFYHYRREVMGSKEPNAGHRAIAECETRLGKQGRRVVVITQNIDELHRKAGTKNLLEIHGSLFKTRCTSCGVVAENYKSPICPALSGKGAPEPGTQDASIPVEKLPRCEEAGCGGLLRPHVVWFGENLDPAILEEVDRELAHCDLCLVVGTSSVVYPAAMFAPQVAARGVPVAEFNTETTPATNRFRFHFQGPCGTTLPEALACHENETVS

T5 sequence (Q96SW2 whole entry, looked up, one chain of several): as the sequence (Q96SW2 whole entry, looked up) above
T3 sequence (Q96EB6 whole entry, looked up): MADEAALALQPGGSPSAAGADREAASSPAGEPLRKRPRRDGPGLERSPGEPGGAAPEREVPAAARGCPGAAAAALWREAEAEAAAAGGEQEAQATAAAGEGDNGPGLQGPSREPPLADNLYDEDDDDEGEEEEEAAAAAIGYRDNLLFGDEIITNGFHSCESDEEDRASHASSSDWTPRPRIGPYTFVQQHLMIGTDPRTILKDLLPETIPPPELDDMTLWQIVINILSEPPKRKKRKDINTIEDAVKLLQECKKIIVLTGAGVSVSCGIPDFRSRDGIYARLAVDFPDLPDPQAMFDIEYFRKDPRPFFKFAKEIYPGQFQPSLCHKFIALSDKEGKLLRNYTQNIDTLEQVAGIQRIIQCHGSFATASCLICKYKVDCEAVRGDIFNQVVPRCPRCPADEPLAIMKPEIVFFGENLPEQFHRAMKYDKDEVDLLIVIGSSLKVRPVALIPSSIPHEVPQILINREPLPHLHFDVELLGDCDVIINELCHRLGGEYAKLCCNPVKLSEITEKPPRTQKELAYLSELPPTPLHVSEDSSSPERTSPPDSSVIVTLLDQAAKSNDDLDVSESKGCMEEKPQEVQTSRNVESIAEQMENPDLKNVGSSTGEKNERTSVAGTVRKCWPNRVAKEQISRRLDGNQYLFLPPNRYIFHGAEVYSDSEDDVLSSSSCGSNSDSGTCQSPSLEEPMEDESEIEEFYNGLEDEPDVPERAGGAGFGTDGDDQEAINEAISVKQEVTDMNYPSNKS
T3 sequence (Q96SW2 whole entry, looked up): as the sequence (Q96SW2 whole entry, looked up) above
T4 sequence (Q96SW2 whole entry, looked up, one chain of several): as the sequence (Q96SW2 whole entry, looked up) above
Chain of NAD-dependent protein deacylase sirtuin-6 (Q8N6T7 whole entry): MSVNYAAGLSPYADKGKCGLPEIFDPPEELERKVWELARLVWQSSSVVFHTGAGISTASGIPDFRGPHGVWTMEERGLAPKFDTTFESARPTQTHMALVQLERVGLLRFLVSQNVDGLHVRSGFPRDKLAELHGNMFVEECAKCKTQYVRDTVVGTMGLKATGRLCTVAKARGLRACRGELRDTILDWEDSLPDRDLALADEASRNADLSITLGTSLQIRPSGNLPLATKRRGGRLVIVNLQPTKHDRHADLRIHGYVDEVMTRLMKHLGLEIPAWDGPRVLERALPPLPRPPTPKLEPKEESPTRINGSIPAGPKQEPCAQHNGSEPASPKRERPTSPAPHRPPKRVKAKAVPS

CCCCCCCCCCCCCC(=S)NCCCC[C@H](NC(=O)CCOCCOCCOCCOCCNc1cccc2c1C(=O)N(C1CCC(=O)NC1=O)C2=O)C(=O)Nc1ccccc1 (stereo not given in full)
IC50 [1]: 78 nM
IC50 [2]: 110 nM
IC50 [3]: > 83000 nM
IC50 [4]: > 83000 nM
Activity [5]: inactive
Activity [6]: inactive
Activity [7]: inactive
Activity [8]: Active
Activity [9]: Active
Activity [10]: inactive
Activity [11]: inactive
Activity [12]: Active
Ratio [13]: 0.36
Activity [14]: inactive
Activity [15]: inactive
